Data: publication PMC8992017 (Journal of medicinal chemistry, 2019)
Entries after “also recorded” stand apart in the source; their conditions may differ.

How the values were obtained:
[1] = system: NF-κB; experiment: NF-κB activation in THP1-Blue NF-κB reporter cells; format: cell-based; settings: compound 5 μM + LPS, compared with compound 1
Procedure, shortened: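 THP1-Blue NF-κB cells at 10^5/well in RPMI with 10% FBS, pen/strep and Normocin. Test compound (1 mM DMSO stock) was diluted into LPS medium, giving final 5 μM compound ([…]), with LPS co-added. After 20 h, supernatant SEAP was measured colorimetrically with QuantiBlue at 630 nm. Two-point normalized: reference sulfonamide + LPS = 200%, LPS alone = 100%; mean ± SEM.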

[2] = system: ISRE; experiment: ISRE activity in ISRE-bla THP-1 reporter cells; format: cell-based; settings: compound 5 μM + IFN-α, compared with compound 1
Procedure, shortened: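 ISRE-bla THP-1 cells at 5×10^4/well in RPMI with 10% dialyzed FBS, 0.1 mM non-essential amino acids, 1 mM pyruvate and pen/strep. Test compound (1 mM DMSO stock) was diluted in IFN-α medium, giving final 5 μM compound ([…]) and final 100 U/mL IFN-α. Incubation 16 h, then CCF4-AM FRET substrate 3 h at RT in the dark. Excitation 405 nm; background-subtracted 465/535 nm emission ratio. Two-point normalized: reference sulfonamide + IFN-α = 200%, IFN-α alone = 100%; mean ± SEM.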

| Compound | NF-κB activity (in words) [1] | ISRE activity (in words) [2] |
| --- | --- | --- |
| 3-Bromo-N-(4-chloro-2,5-dimethoxyphenyl)-4-ethoxybenzenesulfonamide [Compound 25] | inactive | inactive |
| CCOc1ccc(S(=O)(=O)Nc2ccc(Cl)c(OC)c2)cc1 [Compound 4, N-(4-chloro-3-methoxyphenyl)-4-ethoxybenzenesulfonamide] | complete loss of activity | complete loss of activity |
| CCOc1ccc(S(=O)(=O)Nc2ccc(Cl)cc2OC)cc1 [Compound 5, N-(4-chloro-2-methoxyphenyl)-4-ethoxybenzenesulfonamide] | complete loss of activity | complete loss of activity |
| CCOc1ccc(S(=O)(=O)Nc2cc(OC)ccc2OC)cc1 [Compound 6, N-(2,5-dimethoxyphenyl)-4-ethoxybenzenesulfonamide] | retained activity | retained activity |
| CCOc1ccc(S(=O)(=O)Nc2cc(OC)c(Br)cc2OC)cc1 [Compound 7, N-(4-bromo-2,5-dimethoxyphenyl)-4-ethoxybenzenesulfonamide] | retained activity | retained activity; also recorded: slightly skewed ISRE activity |
| CCOc1ccc(S(=O)(=O)Nc2cc(OC)c(Cl)c(OC)c2)cc1 [Compound 8, N-(4-chloro-3,5-dimethoxyphenyl)-4-ethoxybenzenesulfonamide] | complete loss of activity | complete loss of activity; also recorded: slightly skewed ISRE activity |
| CCOc1ccc(S(=O)(=O)Nc2cc(OC)c([N+](=O)[O-])cc2OC)cc1 [Compound 9, N-(2,5-dimethoxy-4-nitrophenyl)-4-ethoxybenzenesulfonamide] | – | inactive |
| CCOc1ccc(S(=O)(=O)Nc2cc(OC)c(N)cc2OC)cc1 [Compound 10, N-(4-amino-2,5-dimethoxyphenyl)-4-ethoxybenzenesulfonamide] | – | inactive |
| COc1cc(NS(=O)(=O)c2ccc(O)cc2)c(OC)cc1Cl [Compound 11, N-(4-chloro-2,5-dimethoxyphenyl)-4-hydroxybenzenesulfonamide] | not tolerated | not tolerated |
| COc1ccc(S(=O)(=O)Nc2cc(OC)c(Cl)cc2OC)cc1 [Compound 12, N-(4-chloro-2,5-dimethoxyphenyl)-4-methoxybenzenesulfonamide] | tolerated | tolerated |
| CCCOc1ccc(S(=O)(=O)Nc2cc(OC)c(Cl)cc2OC)cc1 [Compound 13, N-(4-chloro-2,5-dimethoxyphenyl)-4-propoxybenzenesulfonamide] | weakly active | weakly active |
| CCCCOc1ccc(S(=O)(=O)Nc2cc(OC)c(Cl)cc2OC)cc1 [Compound 14, 4-Butoxy-N-(4-chloro-2,5-dimethoxyphenyl)benzenesulfonamide] | gradual loss of activity | gradual loss of activity |
| C#CCOc1ccc(S(=O)(=O)Nc2cc(OC)c(Cl)cc2OC)cc1 [Compound 15, N-(4-chloro-2,5-dimethoxyphenyl)-4-(prop-2-yn-1-yloxy)benzenesulfonamide] | inactive | inactive |
| CCCc1ccc(S(=O)(=O)Nc2cc(OC)c(Cl)cc2OC)cc1 [Compound 16, N-(4-chloro-2,5-dimethoxyphenyl)-4-propylbenzenesulfonamide] | loss of activity | loss of activity |
| COc1cc(NS(=O)(=O)c2ccc([N+](=O)[O-])cc2)c(OC)cc1Cl [Compound 17, N-(4-chloro-2,5-dimethoxyphenyl)-4-nitrobenzenesulfonamide] | either weakly active or completely inactive | either weakly active or completely inactive |
| COc1cc(NS(=O)(=O)c2ccc(N)cc2)c(OC)cc1Cl [Compound 18, 4-Amino-N-(4-chloro-2,5-dimethoxyphenyl)benzenesulfonamide] | either weakly active or completely inactive | either weakly active or completely inactive |
| COc1cc(NS(=O)(=O)c2ccc(C#N)cc2)c(OC)cc1Cl [Compound 19, N-(4-chloro-2,5-dimethoxyphenyl)-4-cyanobenzenesulfonamide] | either weakly active or completely inactive | either weakly active or completely inactive |
| COc1cc(NS(=O)(=O)c2ccc(CNC(=O)OC(C)(C)C)cc2)c(OC)cc1Cl [Compound 20, tert-butyl (4-(N-(4-chloro-2,5-dimethoxyphenyl)sulfamoyl)benzyl)carbamate] | either weakly active or completely inactive | either weakly active or completely inactive |
| COc1cc(NS(=O)(=O)c2ccc(CN)cc2)c(OC)cc1Cl [Compound 21, 4-(aminomethyl)-N-(4-chloro-2,5-dimethoxyphenyl)benzenesulfonamide] | either weakly active or completely inactive | either weakly active or completely inactive |
| COc1cc(NS(=O)(=O)c2ccc(Oc3ccccc3)cc2)c(OC)cc1Cl [Compound 22, N-(4-chloro-2,5-dimethoxyphenyl)-4-phenoxybenzenesulfonamide] | – | inactive |
| COc1cccc(S(=O)(=O)Nc2cc(OC)c(Cl)cc2OC)c1 [Compound 23, N-(4-chloro-2,5-dimethoxyphenyl)-3-methoxybenzenesulfonamide] | none of these molecules was active | none of these molecules was active |
| COc1cc(NS(=O)(=O)c2ccccc2OC)c(OC)cc1Cl [Compound 24, N-(4-chloro-2,5-dimethoxyphenyl)-2-methoxybenzenesulfonamide] | none of these molecules was active | none of these molecules was active |
| COC(=O)c1ccc(S(=O)(=O)Nc2cc(OC)c(Cl)cc2OC)cc1 [Compound 26, Methyl 4-(N-(4-chloro-2,5-dimethoxyphenyl)sulfamoyl)benzoate] | – | active |
| COc1cc(NS(=O)(=O)c2ccc(C(N)=O)cc2)c(OC)cc1Cl [Compound 27, 4-(N-(4-chloro-2,5-dimethoxyphenyl)sulfamoyl)benzamide] | lost activity | lost activity |
| COc1cc(NS(=O)(=O)c2ccc(C(=O)O)cc2)c(OC)cc1Cl [Compound 28, 4-(N-(4-chloro-2,5-dimethoxyphenyl)sulfamoyl)benzoic acid] | lost activity | lost activity |
| CCOC(=O)c1ccc(S(=O)(=O)Nc2cc(OC)c(Cl)cc2OC)cc1 [Compound 29, Ethyl 4-(N-(4-chloro-2,5-dimethoxyphenyl)sulfamoyl)benzoate] | retained partial activity | retained partial activity |
| COc1cc(NS(=O)(=O)c2ccc(OC)c(N=[N+]=[N-])c2)c(OC)cc1Cl [Compound 61, 3-Azido-N-(4-chloro-2,5-dimethoxyphenyl)-4-methoxybenzenesulfonamide] | – | inactive |
